Measurements from ChEMBL document CHEMBL1124863, “Antiandrogenic steroidal sulfonylpyrazoles” (1990).
The source made the active and inactive calls. No cut-off for these calls is given here.

Assays:
Rattus norvegicus = species on record: Rattus norvegicus; test: Antiandrogenic activity as the dose required to inhibit testosterone propionate-induced rat ventral prostate weight gain in castrated immature rat by 50%.; type: functional, Prostate gland
Procedure, shortened: (§1)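 Weanling male Sprague-Dawley rats castrated; dosing began 1 week later, grouped by body weight. […] Rats weighed and killed the next day; ventral prostate removed, blotted, weighed. ED50 read graphically as dose halving TP-stimulated prostate weight gain.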

[1] = molecular target: T1, Androgen receptor (Rattus norvegicus) (UniProt P15207); settings: Prostate gland
T1 sequence (whole entry): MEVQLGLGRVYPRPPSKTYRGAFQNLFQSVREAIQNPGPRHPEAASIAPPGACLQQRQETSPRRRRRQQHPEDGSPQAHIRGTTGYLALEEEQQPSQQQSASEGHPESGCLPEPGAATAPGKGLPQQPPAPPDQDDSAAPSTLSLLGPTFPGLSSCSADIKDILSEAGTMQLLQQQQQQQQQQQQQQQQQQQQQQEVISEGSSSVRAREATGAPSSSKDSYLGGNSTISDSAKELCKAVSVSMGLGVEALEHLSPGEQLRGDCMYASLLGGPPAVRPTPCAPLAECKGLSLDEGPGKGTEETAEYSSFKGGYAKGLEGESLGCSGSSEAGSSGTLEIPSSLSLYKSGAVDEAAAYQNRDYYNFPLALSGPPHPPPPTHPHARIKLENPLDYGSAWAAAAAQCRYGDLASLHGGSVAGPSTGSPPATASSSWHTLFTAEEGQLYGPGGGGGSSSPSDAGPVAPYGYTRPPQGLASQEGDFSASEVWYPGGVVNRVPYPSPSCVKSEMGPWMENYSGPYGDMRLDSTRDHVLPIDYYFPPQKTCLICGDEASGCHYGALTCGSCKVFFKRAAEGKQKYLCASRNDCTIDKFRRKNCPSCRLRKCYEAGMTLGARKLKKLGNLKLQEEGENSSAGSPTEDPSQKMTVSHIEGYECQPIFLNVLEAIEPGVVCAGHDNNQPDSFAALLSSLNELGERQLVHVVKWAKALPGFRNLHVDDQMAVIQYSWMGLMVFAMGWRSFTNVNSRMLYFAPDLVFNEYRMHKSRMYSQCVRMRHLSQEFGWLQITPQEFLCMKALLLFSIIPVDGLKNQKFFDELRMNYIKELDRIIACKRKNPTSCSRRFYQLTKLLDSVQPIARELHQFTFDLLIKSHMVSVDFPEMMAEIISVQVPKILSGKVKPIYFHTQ

[2] = molecular target: T1, Androgen receptor (Rattus norvegicus); test: Anti-androgenic activity, inhibition of testosterone propionate induced rat ventral prostate (castrated immature rat) weight gain; type: functional; settings: Prostate gland; procedure, shortened: as §1
[3] = Rattus norvegicus, Prostate gland, read-out: ED50

Structure (SMILES)	ED50 (Rattus norvegicus; [3]) [mg/kg]	Increase [1]	further results
C[C@]1(O)CCC2C3CC[C@H]4Cc5nn(S(C)(=O)=O)cc5C[C@]4(C)C3CC[C@@]21C (stereo partly specified)	10	inactive	
CC(O)(CS(=O)(=O)c1ccc(F)cc1)C(=O)Nc1ccc(C#N)c(C(F)(F)F)c1 (stereo unspecified) [BICALUTAMIDE]	4		
C#C[C@]1(O)CCC2C3CC[C@H]4Cc5n[nH]cc5C[C@]4(C)C3CC[C@@]21C (stereo partly specified)	50		
C#C[C@]1(O)CCC2C3CC[C@H]4Cc5nn(S(=O)(=O)CC)cc5C[C@]4(C)C3CC[C@@]21C (stereo partly specified)	100		
C[C@]12Cc3cn(S(C)(=O)=O)nc3C=C1CCC1C2CC[C@@]2(C)C1CC[C@@H]2O (stereo partly specified)	> 100		
CC(C)C(=O)Nc1ccc([N+](=O)[O-])c(C(F)(F)F)c1 [FLUTAMIDE]	5		
C#C[C@]1(O)CCC2C3CC[C@H]4Cc5nn(S(=O)(=O)C(C)C)cc5C[C@]4(C)C3CC[C@@]21C (stereo partly specified)	> 100		
C#C[C@]1(O)CCC2C3CC[C@H]4Cc5c(c[nH][n+]5S(C)(=O)=O)C[C@]4(C)C3CC[C@@]21C (stereo partly specified)	> 100	inactive	
C[C@]12CCC3C(CC[C@H]4Cc5nn(S(C)(=O)=O)cc5C[C@]34C)C1CCC2=O (stereo partly specified)	100	inactive	
CC(=O)O[C@]1(C(C)=O)CC[C@H]2[C@@H]3C=C(Cl)C4=CC(=O)[C@@H]5C[C@@H]5[C@]4(C)[C@H]3CC[C@@]21C [CYPROTERONE ACETATE]	18		
C#C[C@]1(O)CCC2C3CCC4=C(Cl)c5nn(S(C)(=O)=O)cc5C[C@]4(C)C3CC[C@@]21C (stereo partly specified)	> 100		
C#C[C@]1(O)CCC2C3CC[C@H]4Cc5nn(S(=O)(=O)CCCC)cc5C[C@]4(C)C3CC[C@@]21C (stereo partly specified)	> 100		
C#C[C@]1(O)CC[C@H]2[C@@H]3CC[C@H]4Cc5nn(S(C)(=O)=O)cc5C[C@]4(C)[C@H]3CC[C@@]21C (stereo in doubt; 1)		inactive	
CC(C)(O)C(=O)Nc1ccc([N+](=O)[O-])c(C(F)(F)F)c1 [HYDROXYFLUTAMIDE]	4	inactive	
C#C[C@]1(O)CC[C@H]2[C@@H]3CC[C@H]4Cc5nn(S(C)(=O)=O)cc5C[C@]4(C)[C@H]3CC[C@@]21C (stereo in doubt; 28) [ZANOTERONE]			ED50 (Rattus norvegicus): 40 mg/kg
CC1=C2CCC3C(CC[C@@]4(C)C3CC[C@]4(C)O)[C@@]2(C)Cc2cn(S(C)(=O)=O)nc21 (stereo partly specified)	3	inactive	
C#C[C@]1(O)CC[C@H]2[C@@H]3CC[C@H]4Cc5nn(S(C)(=O)=O)cc5C[C@]4(C)[C@H]3CC[C@@]21C (stereo in doubt; 28)		inactive	
CC[C@]1(O)CCC2C3CC[C@H]4Cc5nn(S(C)(=O)=O)cc5C[C@]4(C)C3CC[C@@]21C (stereo partly specified)	41	inactive	
C[C@]12Cc3cn(S(C)(=O)=O)nc3C=C1CCC1C2CC[C@@]2(C)C1CC[C@]2(C)O (stereo partly specified)	16	inactive	
C[C@]12CCC3C(CC[C@H]4Cc5nn(S(C)(=O)=O)cc5C[C@]34C)C1CC[C@@H]2O (stereo partly specified)	> 100		
C#C[C@]1(O)CC[C@H]2[C@@H]3CC[C@H]4Cc5nn(S(C)(=O)=O)cc5C[C@]4(C)[C@H]3CC[C@@]21C (stereo in doubt; 1) [ZANOTERONE]			ED50 (Rattus norvegicus): 15 mg/kg
C#C[C@]1(O)CCC2C3CC[C@H]4Cc5nn(S(=O)(=O)CCC)cc5C[C@]4(C)C3CC[C@@]21C (stereo partly specified)	< 100		
C#C[C@]1(O)CCC2C3CCC4=Cc5nn(S(C)(=O)=O)cc5C[C@]4(C)C3CC[C@@]21C (stereo partly specified)	< 100	inactive	
C=C[C@]1(O)CCC2C3CC[C@H]4Cc5nn(S(C)(=O)=O)cc5C[C@]4(C)C3CC[C@@]21C (stereo partly specified)		inactive	ED50 [2]: 33 mg/kg
CC(=O)[C@@]1(O)CC[C@H]2[C@@H]3C=C(Cl)C4=CC(=O)[C@@H]5C[C@@H]5[C@]4(C)[C@H]3CC[C@@]21C [CYPROTERONE]	87		
C#C[C@]1(O)CCC2C3CCC4=C(C)c5nn(S(C)(=O)=O)cc5C[C@]4(C)C3CC[C@@]21C (stereo partly specified)	14	inactive	
